Source: PubChem BioAssay
HDAC3 inhib: blocks human histone deacetylase 3; hit rate 0.15% among 320,000; recombinant HDAC3, fluorogenic peptide/trypsin coupled, fluorescence; inhibition, % at 8.3 µM; O15379; AID 2718; in the data active means inhibition above about 26%, passing the limit was not always enough; inconclusive means no clear call, values can overlap the other calls
Rtt109 HAT inh: inhibitors of Candida albicans Rtt109/Vps75 histone acetyltransferase | Q5AAJ8 | purified Rtt109/Vps75, ThioGlo CoA-SH fluorescence, 4 h | inhibition, % at 34.9 µM | hit rate 0.16% among 330,000 | AID 540336;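 active means inhibition of at least 50% in every replicate; inconclusive means best replicate reaches 50% inhibition but some replicates fall short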
FAS-TE inh: blocks the thioesterase domain of human fatty acid synthase | P49327 | recombinant FAS-TE, OMFH fluorogenic substrate, fluorescence endpoint | inhibition, % at 15 µM | hit rate 0.67% among 360,000 | AID 602261;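 active means compounds whose normalised, plate-corrected inhibition of enzyme fluorescence in the single-dose primary screen is 50% or more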;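 further: 0% = DMSO with enzyme and 100% = substrate without enzyme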
Target sequence (P49327 whole entry, looked up, the tested form may be a part): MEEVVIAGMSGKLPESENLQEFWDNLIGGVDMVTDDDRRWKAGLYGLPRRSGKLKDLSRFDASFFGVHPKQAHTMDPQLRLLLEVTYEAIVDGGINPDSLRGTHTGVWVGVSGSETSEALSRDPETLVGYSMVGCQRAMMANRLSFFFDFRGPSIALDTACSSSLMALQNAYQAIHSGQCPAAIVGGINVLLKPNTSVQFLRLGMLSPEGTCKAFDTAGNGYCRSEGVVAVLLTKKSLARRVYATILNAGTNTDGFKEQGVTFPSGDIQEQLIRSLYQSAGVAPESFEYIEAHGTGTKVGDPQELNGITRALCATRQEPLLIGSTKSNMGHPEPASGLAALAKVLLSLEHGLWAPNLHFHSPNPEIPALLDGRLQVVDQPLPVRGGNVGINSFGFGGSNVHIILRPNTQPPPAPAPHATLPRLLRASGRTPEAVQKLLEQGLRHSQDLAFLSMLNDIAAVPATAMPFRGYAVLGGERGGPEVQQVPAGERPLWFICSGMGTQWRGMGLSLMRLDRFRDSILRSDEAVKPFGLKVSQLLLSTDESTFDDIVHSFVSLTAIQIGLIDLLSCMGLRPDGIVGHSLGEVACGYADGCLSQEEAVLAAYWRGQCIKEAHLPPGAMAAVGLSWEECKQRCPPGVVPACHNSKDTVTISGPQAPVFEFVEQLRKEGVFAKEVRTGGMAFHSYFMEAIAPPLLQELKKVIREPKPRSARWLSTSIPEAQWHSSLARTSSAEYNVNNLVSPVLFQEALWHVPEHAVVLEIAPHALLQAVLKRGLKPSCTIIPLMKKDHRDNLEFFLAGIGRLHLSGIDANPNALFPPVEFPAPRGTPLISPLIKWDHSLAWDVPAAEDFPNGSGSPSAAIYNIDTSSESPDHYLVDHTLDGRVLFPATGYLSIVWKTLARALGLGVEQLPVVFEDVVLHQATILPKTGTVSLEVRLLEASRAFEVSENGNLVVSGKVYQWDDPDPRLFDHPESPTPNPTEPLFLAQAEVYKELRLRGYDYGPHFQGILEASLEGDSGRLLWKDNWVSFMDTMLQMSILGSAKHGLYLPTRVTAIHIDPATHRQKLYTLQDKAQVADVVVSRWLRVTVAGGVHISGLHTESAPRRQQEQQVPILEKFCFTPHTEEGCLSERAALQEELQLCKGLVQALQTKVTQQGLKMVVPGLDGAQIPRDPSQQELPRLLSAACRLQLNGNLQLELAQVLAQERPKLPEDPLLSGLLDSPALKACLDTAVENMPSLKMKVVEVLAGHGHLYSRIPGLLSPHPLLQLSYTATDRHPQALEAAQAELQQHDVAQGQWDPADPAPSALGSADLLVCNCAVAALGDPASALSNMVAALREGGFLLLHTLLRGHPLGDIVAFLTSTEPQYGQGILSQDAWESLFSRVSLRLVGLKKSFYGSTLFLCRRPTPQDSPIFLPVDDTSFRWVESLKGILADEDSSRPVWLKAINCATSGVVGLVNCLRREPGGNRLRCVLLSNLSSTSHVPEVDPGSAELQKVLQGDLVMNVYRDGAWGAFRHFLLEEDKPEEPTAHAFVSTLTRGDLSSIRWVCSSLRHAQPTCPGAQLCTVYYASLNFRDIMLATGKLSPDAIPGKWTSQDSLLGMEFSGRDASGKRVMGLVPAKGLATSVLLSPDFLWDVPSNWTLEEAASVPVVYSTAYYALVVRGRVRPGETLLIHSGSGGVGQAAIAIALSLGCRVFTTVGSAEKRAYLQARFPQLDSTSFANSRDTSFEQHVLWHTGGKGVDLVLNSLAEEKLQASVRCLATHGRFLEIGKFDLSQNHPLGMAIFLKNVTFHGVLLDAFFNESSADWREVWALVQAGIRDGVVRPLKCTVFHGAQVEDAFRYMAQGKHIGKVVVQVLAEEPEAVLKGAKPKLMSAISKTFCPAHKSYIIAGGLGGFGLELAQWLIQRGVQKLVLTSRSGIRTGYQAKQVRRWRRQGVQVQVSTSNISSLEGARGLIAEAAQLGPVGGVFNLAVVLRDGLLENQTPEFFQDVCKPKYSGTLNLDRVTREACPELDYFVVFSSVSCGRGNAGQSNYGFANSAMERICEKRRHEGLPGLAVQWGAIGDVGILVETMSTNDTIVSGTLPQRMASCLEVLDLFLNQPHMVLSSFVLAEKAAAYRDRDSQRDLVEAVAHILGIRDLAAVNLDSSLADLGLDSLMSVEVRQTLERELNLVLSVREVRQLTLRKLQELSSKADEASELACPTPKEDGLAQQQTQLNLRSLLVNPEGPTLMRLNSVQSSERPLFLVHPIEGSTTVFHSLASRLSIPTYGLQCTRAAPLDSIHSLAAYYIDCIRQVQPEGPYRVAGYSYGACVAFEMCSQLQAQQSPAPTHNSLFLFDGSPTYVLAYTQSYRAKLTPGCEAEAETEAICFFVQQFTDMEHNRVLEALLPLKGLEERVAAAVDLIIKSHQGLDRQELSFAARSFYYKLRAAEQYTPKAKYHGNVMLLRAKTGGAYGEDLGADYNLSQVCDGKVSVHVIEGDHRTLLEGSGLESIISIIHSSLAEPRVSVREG
ALR H2O2 inh: inhibitors of human sulfhydryl oxidase ALR; hit rate 3.8% among 290,000; P55789; purified ALR, DTT oxidation, H2O2 HRP-luminol luminescence; inhibition, % (no concentration beside the values);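 active means mean replicate inhibition above about 79%, with every replicate also reaching it, limit read from the data; inconclusive means only one of the two criteria met; inactive means mean below limit and not every replicate reaching it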
UCH37 inh: inhibitors of human deubiquitinating enzyme UCH37; Q9Y5K5; purified proteasome/UCH37, Ub-AMC cleavage fluorescence; inhibition, % (concentration not given with the values); hit rate 0.33% among 330,000;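 active means mean inhibition over replicate wells above about 20%, limit read from the data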;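 further: 0% = compound-free wells with enzyme and 100% = wells lacking proteasome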
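system = Proteasome-associated human UCH37 deubiquitinase | amount = 0.15 nM proteasome as dispensed | medium = pH 7.4 Tris-HCl (50 mM) with ovalbumin, ATP-MgCl2, DTT | incubation = 30 min preincubation with enzyme, 25 min cleavage at room temperature | detection = AMC fluorescence 355/460 nm | read-out basis = percent inhibition | controls = no-proteasome and no-compound wells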
M18AAP inhibitor: PfM18AAP enzyme inhibition | recombinant PfM18AAP, H-Glu-NHMec fluorogenic cleavage | inhibition, % at 7.35 µM | hit rate 1.2% among 290,000;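 active means inhibition above the campaign mean inhibition over all tested compounds plus 3 SD, cut at about 28% in these data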;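 further: 0% = plate median of test compound wells and 100% = 2 mM ZnCl2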
* hit, by the source's call; i = inactive; u = inconclusive; x = no result given. Only some compounds are listed: those with a hit (about 4.6% of all), similar ones and a draw of the others.

SMILES | HDAC3 inhib | Rtt109 HAT inh | FAS-TE inh | ALR H2O2 inh | UCH37 inh | M18AAP inhibitor
Cc1ccc(-n2c(C)cc(C=NNC(=O)c3ccncc3)c2C)c(C)c1 | x | x | x | x | 7 | x
COc1ccccc1N1C(=N)S/C(=C\c2ccc(-c3ccccc3C(=O)O)o2)C1=O | 8 | 23 | -1 | 98* | 8 | -6
CCOC(=O)c1[nH]c2ccccc2c1NC(=S)Nc1cccc(C)c1 | 4 | -12 | -2 | 98* | 5 | 0
CC(C)CC(COCc1cccc(Cl)c1)N1CCN(C(=O)c2ccc(C(F)(F)F)cc2)CCC1=O (centres undefined) | 5 | 10 | 35 | -2 | 4 | -8
NC1=NC(=O)/C(=C/c2cn(CCC(=O)O)nc2-c2ccc(Cl)cc2)S1 | 8 | 2 | -5 | 98* | 15 | 2
COc1ccc(NC(=O)/C=C2\SC(=O)NC2=O)cc1 | 2 | 3 | -3 | 97* | 7 | 28
CC1(CCc2ccccc2)NC(=S)N(c2ccccc2)N1 (centres undefined) | 1 | 12 | -3 | 99* | -1 | 8
NC(=O)c1c(N=Cc2cccnc2)sc2c1CCCC2 | x | x | x | x | -12 | x
Cn1c(=Nc2ccc(N3CCOCC3)cc2)ccc2ccccc21 | 5 | 0 | -9 | 99* | 4 | 1
O=C(c1csc(Nc2ccccc2Cl)n1)N1CCCC1 | -6 | -2 | -3 | 84* | 3 | 0
CCOc1ccc(C=NNC(=O)C(C)N(c2ccc(OC)cc2)S(C)(=O)=O)cc1 (centres undefined) | x | x | x | x | 8 | x
S=c1[nH]nc(-c2ccco2)n1/N=C/C=C/c1ccccc1 | 2 | 3 | -7 | 98* | x | 12
Cc1nc(SCC(=O)c2ccc(Cl)cc2)c([N+](=O)[O-])[nH]1 | 7 | 6 | -4 | 99* | 7 | -1
COc1ccc(C(=O)Nc2cccc(C(C)=NNC(=O)c3ccc([N+](=O)[O-])cc3)c2)cc1OC | x | x | x | x | 1 | x
Cc1ccc(OCC(=O)NCCN2CCOCC2)cc1C | -1 | -17 | -3 | 87* | 2 | 0
C[N+]1(CCNC(=O)C=NO)CCCCC1 | x | x | x | x | 2 | x
N#CCSc1nc2cc(C(=O)N3CCC(C(N)=O)CC3)ccc2c2nc3ccccc3n12 | -7 | -3 | -1 | 98* | -59 | -2
NC(=S)NN=Cc1ccc(-c2ccc([N+](=O)[O-])cc2)o1 | x | x | x | x | 4 | x
Cc1nn2c(NCCCN(C)C)c3c(nc2c1-c1ccccc1)CCCC3 | 15 | -6 | 8 | 97* | 1 | -7
Cc1cccc(NC(=S)NN=C2CCCCc3ccccc32)c1 | x | x | x | x | 1 | x
O=C(NCC1CCCCC1)c1cccc(-c2ccc(O)cc2)c1 | 2 | 3 | 16 | 82* | 4 | 10
COc1ccc(C2CC(c3ccccc3)=NN2c2ccccc2)c(C(=O)O)c1OC (centres undefined) | -18 | -3 | -1 | 99* | i | 9
Cc1ccc(-n2c(C)n[nH]c2=S)cc1 | 3 | -7 | -6 | 95* | 5 | 30*
COc1ccc(N2CCN(C(=O)CCCCCn3c(=O)[nH]c4ccsc4c3=O)CC2)cc1 | -1 | -2 | -3 | 69 | 5 | -1
Cc1ccc(CNc2ccc3c(c2)OCO3)cc1 | -5 | -2 | -37 | -15 | -4 | 7
SMILES | HDAC3 inhib | Rtt109 HAT inh | FAS-TE inh | ALR H2O2 inh | UCH37 inh | M18AAP inhibitor
COc1ccc(N2CCN(CC(O)COc3ccc4c(c3)CCC4)CC2)cc1 (centres undefined) | 1 | 10 | 0 | 97* | 2 | 8
COCCN1Cc2cccc(C(=O)N3CCN(c4ccccc4)CC3)c2C1=O | -9 | -4 | 1 | 95* | 1 | -2
CCOC(=O)Cc1csc(NC(=O)CSc2nnc(-c3ccncc3)o2)n1 | 6 | 13 | -4 | 25 | 1 | 21
CCOc1ccc(-c2nc(-c3cccs3)c(CC(=O)O)s2)cc1OC | -5 | -15 | -4 | 89* | -36 | -11
O=[N+]([O-])c1ccccc1C=NN1CCN(Cc2ccccc2)CC1 | x | x | x | x | -1 | x
Cc1ccc(S(=O)(=O)/N=C2/NC(=O)/C(=C/c3ccc(Br)o3)S2)cc1 | 8 | 40 | 14 | 54 | -8 | -3
C=CCn1c(SCc2c(F)c(F)c(F)c(F)c2F)nc(O)cc1=O | 8 | 5 | 6 | 99* | -1 | 0
Cn1c(SCC(=O)Nc2cccc(F)c2)nc2c(c1=O)SCC2 | 1 | -6 | 2 | 94* | 5 | 5
CCn1c(C)nc2cc(C(=O)N/N=C(\C)c3ccc(N4CCOCC4)cc3)ccc21 | 0 | -2 | -10 | 13 | x | -5
O=C(c1c[nH]c2ccccc2c1=O)N1CCCCCC1 | -1 | -3 | -3 | -5 | 3 | -6
CC(=O)NN=C(c1ccccc1)C(O)c1ccccc1 (centres undefined) | x | x | x | x | 2 | x
O=C(NCc1ccccc1)c1cccc(S(=O)(=O)N2CCCCC2)c1 | -4 | -6 | 4 | 36 | 4 | 4
COc1cc(/C=C2\SC(N3CCC(C)CC3)=NC2=O)ccc1O | 3 | -4 | -2 | 90* | 5 | 7
CCCCCn1nc(C)c(C=NNC(=O)c2cc(C)oc2C)c1C | x | x | x | x | 3 | x
CC1=CC(C)(C)Nc2ccc(OC(=O)C(C)N3C(=O)c4ccccc4C3=O)cc21 (centres undefined) | 10 | -1 | 28 | 7 | -1 | -7
O=[N+]([O-])c1ccc(S(=O)(=O)NN=Cc2ccsc2)cc1 | x | x | x | x | 9 | x
CCn1c(C)nc2cc(C(=O)N/N=C/c3cccc(O)c3O)ccc21 | 8 | 2 | -2 | 99* | x | 25
CC1N(C)c2cc(NC(=O)c3ccco3)ccc2C1(C)C (centres undefined) | 2 | 14 | -12 | 98* | 0 | 7
O=C(COc1ccccc1)Nc1nc(-c2cccnc2)cs1 | 1 | -3 | -4 | 4 | 0 | x
CCN(CC)CCn1c2c(c(SCC(=O)Nc3nc4ccccc4s3)nc1=O)CCC2 | 4 | -1 | -6 | 98* | 10 | x
COc1ccc(/C=N/Nc2nncn2N)cc1Br | 1 | -16 | -8 | x | x | 28*
O=C(O)c1ccccc1C(=O)Nc1nccs1 | -4 | 7 | -5 | -14 | 4 | -5
C=CCN1C(c2ccccc2)=CS/C1=C(/C#N)c1nnc(N2CCOCC2)n1-c1ccccc1 | -9 | x | 2 | 99* | 11 | -7
O=C(CSCc1ccc(Cl)cc1)Nc1cccc(C(=O)Nc2ccccc2C(=O)O)c1 | 2 | 28 | -6 | 98* | 1 | 1
CC(=NNC(=O)COc1ccccc1F)c1cc2ccccc2o1 | x | x | x | x | -1 | x
COc1cc(C=NNC(=O)C(Cc2c[nH]c3ccccc23)NC(=O)OCc2ccccc2)cc([N+](=O)[O-])c1O (centres undefined) | x | x | x | x | 14 | x
CC1=C(C)CS(=O)N(S(=O)(=O)c2ccc(Cl)cc2)C1 (centres undefined) | 1 | 15 | 17 | 99* | x | 8
O=C(O)c1cc(-c2ccco2)nc2ccc(Br)cc12 | -6 | 0 | 1 | 98* | -110 | -5
CCc1cc2c(=O)n(Cc3ccco3)c(SCC(=O)NCC3CCCO3)nc2s1 (centres undefined) | -4 | 2 | 2 | 2 | 2 | -9
CC(=NNc1ccc(Cl)cc1)C(=NO)C(=O)Nc1ccccc1 | x | x | x | x | 0 | x
